Screening data (PubChem BioAssay)
Sampled rows, rich in hits. Any-hit rate of the full collection: about 2.3%.
TRPC4 act = TRPC4 (mouse) channel activation; AID 2237; Q9QUQ5; actives 0.49% (n = 310,000); HEK293 TRPC4beta/mu-opioid, Fluo4 calcium fluorescence; hits give high values; B-score at 10 µM;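 active means B-score above 5 SD of library B-scores, and initial fluorescence ratio not above library mean plus 5 SD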;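 further: positive B-score marks a calcium rise read as TRPC4 activation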
Target sequence (Q9QUQ5 whole entry, looked up): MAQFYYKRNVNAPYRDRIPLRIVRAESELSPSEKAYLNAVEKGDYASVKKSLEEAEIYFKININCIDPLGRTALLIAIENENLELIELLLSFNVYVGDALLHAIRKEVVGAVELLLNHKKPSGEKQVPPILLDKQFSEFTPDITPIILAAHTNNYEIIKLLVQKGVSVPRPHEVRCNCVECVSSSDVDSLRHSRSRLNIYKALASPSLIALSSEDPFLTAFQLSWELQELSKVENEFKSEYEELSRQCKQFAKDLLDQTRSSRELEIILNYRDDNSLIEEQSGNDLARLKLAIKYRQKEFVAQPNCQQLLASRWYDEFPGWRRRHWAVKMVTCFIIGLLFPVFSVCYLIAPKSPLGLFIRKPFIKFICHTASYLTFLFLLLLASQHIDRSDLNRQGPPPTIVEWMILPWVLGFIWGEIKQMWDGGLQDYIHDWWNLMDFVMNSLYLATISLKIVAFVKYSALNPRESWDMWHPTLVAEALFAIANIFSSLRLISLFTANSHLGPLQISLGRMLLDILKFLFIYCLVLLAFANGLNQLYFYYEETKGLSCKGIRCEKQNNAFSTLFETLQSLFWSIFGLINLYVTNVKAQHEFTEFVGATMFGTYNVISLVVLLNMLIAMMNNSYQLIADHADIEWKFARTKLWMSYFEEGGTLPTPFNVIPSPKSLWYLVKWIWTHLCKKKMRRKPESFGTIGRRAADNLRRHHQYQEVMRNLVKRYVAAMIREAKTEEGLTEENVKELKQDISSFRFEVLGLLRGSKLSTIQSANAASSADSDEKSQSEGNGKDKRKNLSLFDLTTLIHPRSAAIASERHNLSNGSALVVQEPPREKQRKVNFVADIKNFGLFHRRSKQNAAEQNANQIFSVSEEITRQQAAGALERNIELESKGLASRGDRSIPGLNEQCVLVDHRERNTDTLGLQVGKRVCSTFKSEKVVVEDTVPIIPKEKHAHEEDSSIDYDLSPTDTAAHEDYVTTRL
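Assay system: HEK293 cells stably co-expressing mouse TRPC4beta and mu-opioid receptor / Timing: Fluo4 dye loading 45 min at room temperature, 110 s recording / Signal: Fluo4 calcium-sensitive dye fluorescence, kinetic, 1 Hz baseline / Read-out: integrated baseline-normalised fluorescence ratio, converted to per-well B score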
TRPC6 act = activators of mouse TRPC6 channel; B-score at 10 µM; Q61143; AID 2550; HEK293-TRPC6 membrane potential dye fluorescence; hits give high values; actives 0.13% (n = 310,000);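 active means B-score of the integrated fluorescence ratio above library mean plus 3 SD, and starting fluorescence ratio within library mean plus 5 SD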;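 further: higher score means more depolarization so channel activation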
TRPC4 block = blocks the mouse TRPC4 cation channel; Q9QUQ5; HEK293 TRPC4beta/mu-opioid, DAMGO-evoked Fluo4 calcium flux; hits give low values; B-score at 10 µM; actives 0.39% (n = 300,000);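 active means B-score over 3 SD under the library average, no early fluorescence shift, positive overall ratio signal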
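Assay system: TRPC4beta/mu-opioid receptor HEK293 cell line; compound dosing: single concentration per test compound; detection: Fluo4 Ca2+ flux fluorescence; evaluation: per-well B score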
TRPC4 potent = allosteric potentiators of mouse TRPC4 channel | HEK293 TRPC4beta/mu-opioid, DAMGO EC20, Fluo-4 Ca2+ flux; hits give high values | actives 0.42% (n = 310,000) | B-score at 10 µM | AID 2227 | Q9QUQ5;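 active means B-score of calcium response area above 5 SD of library B-scores, with initial fluorescence ratio within 5 SD of library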;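 further: B-score of integrated fluorescence ratio over time as area under calcium response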
TRPC6 inh = inhibitors of mouse TRPC6 channel; actives 1.1% (n = 310,000); B-score at 10 µM; Q61143; HEK293-TRPC6, membrane potential dye, ACh-evoked depolarization; hits give low values; AID 2553;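 active means B-score under library mean minus 3 SD, initial fluorescence not abnormally high, positive integrated signal ratio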;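 further: B-score derived from integrated fluorescence ratio over the kinetic read; more negative B-score means stronger inhibition of depolarization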
TRPC4 spec 2 = mouse TRPC4 off-target activity of TRPC6 inhibitors, second screen. actives 42% (n = 920). inhibition, % at 10 µM. HEK293 TRPC4/MOR, membrane potential dye fluorescence; channel activated by saturating DAMGO dose. shares compounds with TRPC6 inh;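 active means compounds whose fluorescence signal differed from control wells by over 3 SD, either direction, in both duplicate plates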
TRPC4 spec = selectivity of TRPC6 inhibitors: effect on mouse TRPC4. actives 61% (n = 920). activity change, negative = inhibition, % at 10 µM. shares compounds with TRPC6 inh. HEK293 TRPC4/mu-opioid, membrane potential fluorescence;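 active means rise or fall in signal beyond 3 SD of buffer-only wells in both replicate plates, either sign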;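 further: integrated kinetic ratio of fluorescence range over baseline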
HEK293 MPD ctr 2-1 = second counter-screen for TRPC6 inhibitors: parental HEK293 cells. shares compounds with TRPC6 inh. parental HEK293 membrane potential dye fluorescence; maximal acetylcholine challenge after compound addition. signal change vs control, % at 10 µM. actives 31% (n = 920);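 active means membrane potential signal moving either way by over 3 SD of the maximum-effect control, in both duplicate plates, meaning non-specific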
HEK293 MPD ctr-1 = checks TRPC6 inhibitor effects in parental HEK293 cells | shares compounds with TRPC6 inh | actives 60% (n = 920) | membrane potential signal change, % at 10 µM | parental HEK293 membrane potential dye fluorescence;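 active means membrane potential signal shifting up or down by more than 3 SD of buffer-only wells, on both duplicate plates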
HEK293 MPD ctr-2 = checks TRPC6 modulator effects in parental HEK293 cells. shares compounds with TRPC6 inh. membrane potential dye fluorescence. membrane potential signal change, % at 10 µM. actives 51% (n = 2,400);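 active means membrane potential signal moves up or down beyond 5 SD from buffer-only wells, on both duplicate plates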
HEK293 MPD ctr 2-2 = second check of TRPC6 modulator effects in parental HEK293 cells. shares compounds with TRPC6 inh. membrane potential dye fluorescence; after compound, maximal acetylcholine stimulation. inhibition, % at 10 µM. actives 14% (n = 2,400). AID 488926;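 active means membrane potential signal drops by more than 5 SD from the mean control signal, in both duplicate plates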;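 further: plate controls were acetylcholine ECmax control wells for no effect and buffer only wells for full effect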
TRPC4/MOR mod = tests whether TRPC6 modulators also affect mouse TRPC4 | shares compounds with TRPC6 inh | actives 69% (n = 2,400) | HEK293 TRPC4/mu-opioid, membrane potential fluorescence | percent change from control (negative = decrease, positive = increase), % at 10 µM | AID 488927;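 active means membrane potential signal moved up or down beyond 5 SD of buffer control wells, in both duplicate plates, actives on both sides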;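 further: plate controls were assay buffer wells for no effect and DAMGO maximal-effect wells for full effect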
TRPC4/MOR inh 2 = mouse TRPC4 off-target activity of TRPC6 modulators, second screen. shares compounds with TRPC6 inh. HEK293 TRPC4/mu-opioid, membrane potential dye fluorescence; stimulated with maximal-effect DAMGO. inhibition, % at 10 µM. actives 55% (n = 2,400). AID 488928;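 active means drop in membrane potential signal beyond 5 SD of the control wells in both duplicate plates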;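 further: TRPC4 counter screen for TRPC6 hits run under conditions tuned for TRPC6 not TRPC4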
TRPC6 block conf = confirmation of mouse TRPC6 inhibitors; shares compounds with TRPC6 inh; HEK293-TRPC6, membrane potential dye, ACh-evoked depolarization; inhibition, % at 10 µM; actives 43% (n = 3,300); AID 488960;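 active means fluorescence ratio falls more than 5 SD below the full-stimulation control mean, in both duplicate runs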;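 further: integrated fluorescence ratio of peak minus minimum over baseline after agonist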
TRPC6 act confirm = confirmation of mouse TRPC6 activators | shares compounds with TRPC6 inh | HEK293-TRPC6 membrane potential dye fluorescence, FDSS | activation, % at 10 µM | actives 11% (n = 2,800) | AID 488961;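 active means ratio signal rise beyond 5 SD above unstimulated control wells' mean, seen in both duplicate runs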;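 further: plate controls were buffer EC0 wells for no effect and acetylcholine ECmax response for full effect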
Starred values were filed as active, the others as inactive; i = inactive; / = not tested or not shown; + = active, no number.

SMILES	TRPC4 act	TRPC6 act	TRPC4 block	TRPC4 potent	TRPC6 inh	HEK293 MPD ctr-2	HEK293 MPD ctr 2-2	TRPC4/MOR mod	TRPC4/MOR inh 2	TRPC6 block conf	TRPC6 act confirm	others
CN(Cc1ccccc1)CC1CCCN(CCc2ccccc2F)C1 (centres undefined)	i	i	i	i	i	/	/	/	/	/	/
N=c1c(C(=O)NCC2CCCO2)cc2c(=O)n3ccccc3nc2n1C1CCCCC1 (centres undefined)	i	i	i	i	-5.43*	-100.0%*	i	-23.5%*	i	i	i
COc1cccc(/C=N/NC(=O)Cn2ccnc2C)c1	i	i	i	i	i	/	/	/	/	/	/
Cc1oc(C(C)(C)C)cc1C(=O)Nc1cccc(C(=O)O)c1	i	i	i	i	i	/	/	/	/	/	/
COc1ccc(OC)c(/C=N/NC(=O)Cn2ccnc2C)c1	i	13.8*	i	i	-10.3*	i	i	i	i	80.5%*	186.5%*
CCOc1ccc(CCNC(=O)COC(=O)c2cc(OC)c(OC)c(OC)c2)cc1OCC	i	i	i	i	i	/	/	/	/	/	/
O=C(c1cccc(C(F)(F)F)c1)N1CCN(C2CCCCC2)CC1	i	i	i	i	-5.62*	i	i	11.0%*	i	40.0%*	/
CC(C)NC(=O)C(=O)Nc1cc2c3c(c1)C(C)C(=O)N3CCC2 (centres undefined)	i	i	i	i	i	/	/	/	/	/	/
CN(C)CCCN(C(=O)c1cc(-c2cccs2)nc2ccccc12)c1nc2ccc(F)cc2s1	i	i	i	i	i	/	/	/	/	/	/
CCOc1ccc(Nc2cc(C)nc3c(C)cccc23)cc1	i	i	i	i	-5.49*	-86.0%*	i	-22.5%*	52.5%*	43.0%*	i
COCCN1C(=O)N[C@@H](c2ccco2)C(C(=O)OC)=C1C	i	i	i	i	i	/	/	/	/	/	/
CC1CCN(c2nc(/C=C/c3ccccc3)nc3ccccc23)CC1	i	i	i	i	-6.07*	i	i	-19.0%*	i	i	i
CCN(CC)C(=O)c1sc2nc(-c3ccncc3)[nH]c(=O)c2c1C	i	i	i	i	i	/	/	/	/	/	/
CCOC(=O)C1(CC)NC(c2ccc(OC)c(OC)c2)C2C(=O)N(c3cccc(C(C)=O)c3)C(=O)C21 (centres undefined)	i	i	i	i	i	/	/	/	/	/	/
CC(C)(C)OC(=O)NC(CNCc1ccccc1)Cc1ccccc1 (centres undefined)	i	i	i	i	-5.33*	136.0%*	i	24.5%*	34.0%*	i	/
COC(=O)c1ccc(CN(c2ccc(C(=O)O)c(O)c2)S(=O)(=O)c2ccc(Cl)c([N+](=O)[O-])c2)cc1	i	i	i	i	i	/	/	/	/	/	/
O=C(O)c1ccc(N2CCc3ccccc32)c([N+](=O)[O-])c1	i	i	i	i	i	/	/	/	/	/	/
Cn1c(=O)c2c(nc(SCCN3CCCCC3)n2Cc2ccc(Cl)cc2)n(C)c1=O	80*	i	i	40*	-6.23*	-121.0%*	i	26.5%*	93.0%*	i	i
O=C(Cn1c(-c2ccccc2)c[n+]2ccsc12)c1ccccc1	i	i	-11*	i	-5.29*	i	i	16.5%*	57.5%*	i	i
CCn1c(NCc2ccc(N(C)C)cc2)nc2ccccc21	i	i	i	i	-5.31*	i	i	-14.0%*	46.0%*	i	i
CCN(CC)CCCNC(=O)c1ccc(CS(=O)(=O)c2ccccc2OC)o1	i	i	i	i	i	/	/	/	/	/	/
CC(C)CCNC(=O)[C@H](Cc1ccccc1)N1Cc2ccccc2C1=O	i	i	i	i	i	/	/	/	/	/	/
CNC(=S)NNC(=O)c1cccn(Cc2ccc(Cl)cc2Cl)c1=O	i	i	i	i	i	/	/	/	/	/	/
Cn1cccc1/C=C1\CCC/C(=C\c2cccn2C)C1=O	i	35.2*	i	i	i	261.0%*	i	97.5%*	i	i	66.0%*
N=c1c2c(-c3ccccc3)c(-c3ccccc3)n(Cc3ccco3)c2ncn1CCN1CCOCC1	i	i	i	i	-9.88*	/	/	/	/	i	i	TRPC4 spec 2=40.5%*;TRPC4 spec=3.4%*;HEK293 MPD ctr 2-1=207.5%*;HEK293 MPD ctr-1=8.2%*
COC(=O)c1ccc(CNC(=O)c2ccc(NS(=O)(=O)c3ccc4[nH]c(=O)[nH]c4c3)cc2)cc1	i	i	i	i	i	/	/	/	/	/	/
Cc1cc2c(s1)Nc1ccccc1N=C2N1CCN(C)CC1	i	i	i	i	-6.04*	i	i	i	i	58.5%*	i
Cc1cc(N2CCCCC2)nc2ccc(NC(=O)c3ccc(Br)o3)cc12	i	i	i	i	-8.78*	/	/	/	/	50.7%*	i	TRPC4 spec 2=71.5%*;TRPC4 spec=-31.1%*;HEK293 MPD ctr 2-1=i;HEK293 MPD ctr-1=-332.0%*
